ChEMBL document CHEMBL1124605, “Synthesis and anthelmintic activity of a series of pyrazino[2,1-a][2]benzazepine derivatives” (1989)

Test system: Taenia crassiceps
Experiment: Minimum inhibitory concentration to prevent all movement of cysts and evaginated scoleces of in vitro Taenia crassiceps screen after 48 h
Type: functional
How it was run: (§1)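 Taenia crassiceps cysts taken from mice, pepsin-treated (0.05% in HCl, pH 2.0, 5 min, 37 °C) and washed three times in Hank's balanced salt solution. Compound added as a methylcellulose suspension (final 10 μg/mL) in CMRL 1066-based medium with fetal calf serum, glucose, taurocholate, yeast extract, HEPES and antibiotics, at 37 °C. Invaginated and evaginated cysts scored at 24 and 48 h. Actives titrated for MIC.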

Row | MIC [µg/mL] | Structure (SMILES)
1 | > 10 | CC(C)C(=O)N1CC(=O)N2CCCc3ccccc3C2C1 (stereo unspecified)
2 | > 10 | Cl.O=C(C1CCCCC1)N1CCN2CCCc3ccccc3C2C1 (stereo unspecified)
3 | > 10 | O=C(c1cccnc1)N1CC(=O)N2CCCc3ccccc3C2C1 (stereo unspecified)
4 | > 10 | O=C(c1ccc(F)cc1)N1CC(=O)N2CCCc3ccccc3C2C1 (stereo unspecified)
5 | > 10 | O=C(C1CCCCC1)N1CC(=S)N2CCCc3ccccc3C2C1 (stereo unspecified)
6 | ≤ 10 | O=C(c1cccc([N+](=O)[O-])c1)N1CC(=O)N2CCCc3ccccc3C2C1 (stereo unspecified)
7 | > 10 | O=C(C1CCOCC1)N1CC(=O)N2CCCc3ccccc3C2C1 (stereo unspecified)
8 | ≤ 0.1 | O=C(C1CCCCC1)N1CC(=O)N2CCc3ccccc3C2C1 (stereo unspecified) [PRAZIQUANTEL]
9 | > 10 | CN(C)c1ccc(C(=O)N2CC(=O)N3CCCc4ccccc4C3C2)cc1 (stereo unspecified)
10 | > 10 | O=C(c1ccc(O)cc1)N1CC(=O)N2CCCc3ccccc3C2C1 (stereo unspecified)
11 | > 10 | O=C(C1CCC1)N1CC(=O)N2CCCc3ccccc3C2C1 (stereo unspecified)
12 | > 10 | CC(=O)N1CC(=O)N2CCCc3ccccc3C2C1 (stereo unspecified)
13 | ≤ 10 | Cc1ccc(C(=O)N2CC(=O)N3CCCc4ccccc4C3C2)cc1 (stereo unspecified)
14 | > 10 | O=C(C1CCCCC1)N1CC(=O)N2CCSc3ccccc3C2C1 (stereo unspecified)
15 | > 10 | O=C(c1ccc([N+](=O)[O-])cc1)N1CC(=O)N2CCCc3ccccc3C2C1 (stereo unspecified)
16 | > 10 | Nc1cccc(C(=O)N2CC(=O)N3CCCc4ccccc4C3C2)c1 (stereo unspecified)
17 | > 10 | O=C(c1ccc(Cl)cc1)N1CC(=O)N2CCCc3ccccc3C2C1 (stereo unspecified)
18 | > 10 | Cc1cccc(C(=O)N2CC(=O)N3CCCc4ccccc4C3C2)c1 (stereo unspecified)
19 | > 10 | O=C(C1CCCCCC1)N1CC(=O)N2CCCc3ccccc3C2C1 (stereo unspecified)
20 | > 10 | O=C(c1cccc(Cl)c1)N1CC(=O)N2CCCc3ccccc3C2C1 (stereo unspecified)
21 | > 10 | CCCCCC(=O)N1CC(=O)N2CCCc3ccccc3C2C1 (stereo unspecified)
22 | ≤ 0.1 | O=C(C1CCCCC1)N1CC(=O)N2CCCc3ccccc3C2C1 (stereo unspecified) [EPSIPRANTEL]
23 | > 10 | COc1cc2c(cc1OC)C1CN(C(=O)C3CCCCC3)CC(=O)N1CCC2 (stereo unspecified)
24 | > 10 | Cc1ccccc1C(=O)N1CC(=O)N2CCCc3ccccc3C2C1 (stereo unspecified)
25 | > 10 | COc1ccc(C(=O)N2CC(=O)N3CCCc4ccccc4C3C2)cc1 (stereo unspecified)

Test system: Taenia crassiceps
Experiment: 1 Minimum inhibitory concentration to prevent all movement of cysts and evaginated scoleces of in vitro Taenia crassiceps screen after 48 h
Type: functional
How it was run: as §1

Row | MIC [µg/mL] | Structure (SMILES)
26 | < 0.1 | O=C(C1CCCCC1)N1CC(=O)N2CCCc3ccccc3C2C1 (single isomer, unassigned; (-)) [EPSIPRANTEL]
